Assay [1] concerns BMDC. Description: Inhibition of LPS-induced immune response in C57BL/6 mouse BMDC assessed as reduction in TNFalpha secretion at 25 uM treated 6 hrs post LPS-challenge measured after 60 to 120 mins by ELISA. The format is functional, cell-based. In outline:
(§1)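 Bone marrow DCs from 6-week-old female C57BL/6 mice, RBC-lysed, cultured in RPMI-1640/10% FBS with 10 ng/mL rmGM-CSF, 37 °C, 5% CO2. Cells given LPS 50 ng/mL for 6 h, then 25 μM compound added for 30, 60, 90 or 120 min. Supernatant TNF-α, IL-6, IL-10, IL-12p70 measured by sandwich ELISA. Mean ± SEM, compared with LPS-only DCs.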
A general note: In an ELISA, binding on a coated surface is turned into a signal by an enzyme label.

The target of assay [2] is T1, Toll-like receptor 4 (Mus musculus) (UniProt Q9QUK6).
T1 sequence (whole entry): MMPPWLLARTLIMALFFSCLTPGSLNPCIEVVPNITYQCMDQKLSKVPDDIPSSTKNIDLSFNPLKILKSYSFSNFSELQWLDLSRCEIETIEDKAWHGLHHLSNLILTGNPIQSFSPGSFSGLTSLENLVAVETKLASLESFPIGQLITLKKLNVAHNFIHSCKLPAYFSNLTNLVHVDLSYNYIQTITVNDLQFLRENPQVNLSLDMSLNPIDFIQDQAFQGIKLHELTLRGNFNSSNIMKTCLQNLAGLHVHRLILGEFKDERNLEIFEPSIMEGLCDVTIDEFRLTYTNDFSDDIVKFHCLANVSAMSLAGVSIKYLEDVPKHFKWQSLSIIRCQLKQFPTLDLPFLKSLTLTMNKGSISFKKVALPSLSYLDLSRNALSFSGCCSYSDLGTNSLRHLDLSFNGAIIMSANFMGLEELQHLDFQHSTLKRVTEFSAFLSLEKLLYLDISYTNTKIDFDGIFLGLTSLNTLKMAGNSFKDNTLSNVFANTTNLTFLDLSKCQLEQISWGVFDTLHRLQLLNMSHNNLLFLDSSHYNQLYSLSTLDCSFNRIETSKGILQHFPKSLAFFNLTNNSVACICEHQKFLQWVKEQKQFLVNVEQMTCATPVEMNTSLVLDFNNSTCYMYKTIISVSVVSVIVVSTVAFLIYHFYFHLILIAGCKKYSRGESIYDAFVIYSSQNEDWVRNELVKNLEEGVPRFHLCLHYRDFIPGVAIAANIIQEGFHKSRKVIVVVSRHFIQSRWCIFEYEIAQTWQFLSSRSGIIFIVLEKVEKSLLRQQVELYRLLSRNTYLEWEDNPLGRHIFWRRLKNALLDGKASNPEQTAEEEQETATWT
As to the kind of experiment: Inhibition of LPS-induced TLR4 activation in C57BL/6 mouse BMDC assessed as reduction in Akt phosphorylation at 25 uM pretreated for 30 mins followed by LPS-challenge measured after 15 to 90 mins by Western blot analysis. The format is cell-based. A digest of the protocol: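 BMDCs were pretreated 30 min with 25 μM compound, then stimulated with LPS 50 ng·mL−1 for the indicated times. Lysates (25 μg protein) were run on 10% SDS-PAGE and immunoblotted for phospho/total ERK, JNK, p38 and Akt, plus COX-2, IκBα and α-tubulin, with ECL detection. Representative of three experiments.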

Assay [3] concerns BMDC. As to the kind of experiment: Inhibition of LPS-induced immune response in C57BL/6 mouse BMDC assessed as reduction in IL-12p70 secretion at 25 uM treated 6 hrs post LPS-challenge measured after 60 to 120 mins by ELISA. The assay is classed as functional, cell-based. A digest of the protocol: as §1
Assay [4] concerns BMDC. Description: Inhibition of Escherichia coli DH5alpha infection-induced immune response in C57BL/6 mouse BMDC assessed as increase in IL10 secretion at 25 uM pretreated for 60 to 120 mins followed by Escherichia coli DH5alpha infection for 6 hrs by ELISA. The assay is classed as functional, cell-based. A digest of the protocol:
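C57BL/6 BMDCs received 25 μM compound and E. coli DH5α, 3 × 10^6 CFU·mL−1. Schedules were: compound 30 min before a 6 h infection; co-addition for 6 h; or compound for 30, 60, 90 or 120 min plus 6 h infection. Supernatant TNF-α, IL-6, IL-10 and IL-12p70 were measured by ELISA. At least three experiments in triplicate.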

Assay [5] concerns BMDC. As to the kind of experiment: Inhibition of Escherichia coli K1 infection-induced immune response in C57BL/6 mouse BMDC assessed as reduction in IL-12p70 secretion at 25 uM pretreated for 60 to 120 mins followed by Escherichia coli K1 infection for 6 hrs by ELISA. The assay is classed as functional, cell-based. In outline: (§2)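 BMDCs from C57BL/6 mice were given 25 μM compound and E. coli K1, […]. Timing was: compound 30 min before a 6 h infection; cotreatment for 6 h; or compound for 30–120 min with 6 h infection. Supernatant cytokines (TNF-α, IL-6, IL-10, IL-12p70) were measured by ELISA. At least three experiments in triplicate.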

Assay [6] deals with Mus musculus. Description: Antiseptic activity in Balb/c mouse model of Escherichia coli K1 infection-induced sepsis assessed as reduction in serum blood urea nitrogen level at 1 mg/kg, ip pretreated for 1 hr followed by Escherichia coli K1 infection measured after 2 hrs by ELISA. The assay is classed as functional, organism-based.
The target in assay [7] is Mitogen-activated protein kinase 8 (Homo sapiens) (UniProt P45983). As to the kind of experiment: Binding affinity to human C-terminal His6-tagged JNK1alpha1 (1 to 364 residues) expressed in Escherichia coli by tryptophan fluorescence quenching assay. A digest of the protocol: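 C-terminally His6-tagged human JNK1 (10 μM) was titrated with compound (0–100 μM; final protein:inhibitor 1:10) in 50 mM sodium phosphate, 100 mM NaCl, pH 8.0, at 25 °C. Tryptophan emission was recorded at 290–600 nm with excitation at 290 nm.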

Assay [8] relates to BMDC. Description: Increase in microRNA155 expression in LPS-induced C57BL/6 mouse BMDC at 25 uM pretreated for 30 mins followed by LPS-challenge measured after 6 hrs by qRT-PCR analysis. The format is functional, cell-based. A digest of the protocol: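 Total RNA was extracted from BMDCs with TRIzol and reverse transcribed. miR-146a, miR-155 and miR-187 were quantified by real-time qPCR with gene-specific primers.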

The test system of assay [9] is BMDC. As to the kind of experiment: Inhibition of Escherichia coli K1 infection-induced immune response in C57BL/6 mouse BMDC assessed as reduction in IL-6 secretion at 25 uM pretreated for 30 mins followed by Escherichia coli K1 infection for 6 hrs by ELISA. The format is functional, cell-based. A digest of the protocol: as §2
For assay [10], the system named is Mus musculus. As to the kind of experiment: Antiinflammatory activity in Balb/c mouse model of LPS-induced endotoxemia assessed as reduction in TNFalpha level in lungs at 1 mg/kg, ip pretreated for 1 hr followed by LPS-challenge measured after 12 hrs by ELISA. The assay is classed as functional, organism-based. A digest of the protocol: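 BALB/c mice got 1 mg·kg−1 i.p. 1 h before i.p. LPS 10 mg·kg−1. After 12 h, TNF-α and IL-6 in lung lysates were measured by sandwich ELISA. Means ± SEM.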

Assay [11] deals with BMDC. As to the kind of experiment: Inhibition of LPS-induced immune response in C57BL/6 mouse BMDC assessed as increase in IL10 secretion at 25 uM treated 6 hrs post LPS-challenge measured after 30 mins by ELISA. The assay is classed as functional, cell-based. A digest of the protocol: as §1
For assay [12], the system named is BMDC. Description: Inhibition of Escherichia coli K1 infection-induced immune response in C57BL/6 mouse BMDC assessed as reduction in IL-6 secretion at 25 uM pretreated for 60 to 120 mins followed by Escherichia coli K1 infection for 6 hrs by ELISA. The assay is classed as functional, cell-based. In outline:
as §2

Activity calls are given as the source filed them. The calls are words filed in the database; no cut-off is given here.

Chain of Mitogen-activated protein kinase 8 (Homo sapiens) (P45983 whole entry, the tested form may be a part): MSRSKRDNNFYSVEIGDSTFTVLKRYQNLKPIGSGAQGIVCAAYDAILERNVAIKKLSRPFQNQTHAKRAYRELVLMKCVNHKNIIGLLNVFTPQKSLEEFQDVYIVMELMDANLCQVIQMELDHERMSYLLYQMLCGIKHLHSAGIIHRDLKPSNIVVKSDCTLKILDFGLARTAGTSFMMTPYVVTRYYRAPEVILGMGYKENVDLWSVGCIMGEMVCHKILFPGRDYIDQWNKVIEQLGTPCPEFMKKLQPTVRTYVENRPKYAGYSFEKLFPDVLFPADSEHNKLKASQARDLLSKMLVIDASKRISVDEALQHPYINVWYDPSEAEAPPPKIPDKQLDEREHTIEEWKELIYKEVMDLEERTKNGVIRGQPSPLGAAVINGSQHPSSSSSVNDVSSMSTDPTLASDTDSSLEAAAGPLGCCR

For the molecule `COc1ccc(-c2oc3cc(O)cc(O)c3c(=O)c2O)cc1O` [TAMARIXETIN], the inhibition entry in the assay on BMDC [1], in the assay on BMDC [3], in the assay on BMDC [4], in the assay with BMDC [5] and in the assay with BMDC [12] was “inactive” in each case. The inhibition entry (in [2]; in the assay with BMDC [9]; in the assay on BMDC [11]) was “Active” throughout. Besides, the result in the assay on Mus musculus [6], in the assay on BMDC [8] and in the assay with Mus musculus [10] was Active. In addition, in assay [7], the K turned out to be 4.9 ×10⁵ /M.

For the origin of these results see ChEMBL document CHEMBL4145607, “Tamarixetin Exhibits Anti-inflammatory Activity and Prevents Bacterial Sepsis by Increasing IL-10 Production” (J Nat Prod, 2018).
